The values that follow come from ChEMBL document CHEMBL4257532, “Synthesis and antitumoral activity of novel analogues monastrol-fatty acids against glioma cells” (Medchemcomm, 2018).

Assay [1] relates to C6. The assay is described as follows: Cytotoxicity against rat C6 cells assessed as reduction in cell viability at 5 uM after 48 hrs by MTT assay relative to control. The assay is classed as functional. In short, it runs like this:
(§1)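 C6 rat glioma cells in DMEM/10% FBS at 37 °C, 5% CO2. Seeded at 1 × 10^4 cells/well and exposed 48 h to 5–50 μM in DMSO, with a 1% DMSO vehicle control. MTT added at 0.5 mg/mL final for 60 min at 37 °C. Formazan dissolved in DMSO and read at 492 nm. Viability expressed as % of control. IC50 by linear regression of % inhibition against log concentration.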

The subject of assay [2] is C6. The assay is described as follows: Cytotoxicity against rat C6 cells assessed as reduction in cell viability after 48 hrs by MTT assay. Type of assay: functional, cell-based. The following applies: for pIC50: C6, 48 h. The method, boiled down:
as §1

The subject of assay [3] is C6. Briefly: Antiproliferative activity against rat C6 cells at 5 to 50 uM after 48 hrs by Neubauer chamber method. The assay is classed as functional, cell-based. In short, it runs like this:
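C6 rat glioma cells (ATCC) grown in DMEM/10% FBS with penicillin/streptomycin and Fungizone at 37 °C, 5% CO2. Plated at 5 × 10^3 cells/well and treated 48 h with 5, 10, 25 or 50 μM, dissolved in DMSO. Vehicle control was 1% DMSO. Cells then trypsinized and aliquots counted in a Neubauer chamber. ANOVA with Tukey post-test versus control.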

In assay [4] the test system is C6. The assay is described as follows: Potency index, ratio of monastrol-palmitic acid IC50 to compound IC50 for cytotoxicity against rat C6 cells. The assay is classed as functional.
The subject of assay [5] is C6. Briefly: Cytotoxicity against rat C6 cells assessed as reduction in cell viability at 10 uM after 48 hrs by MTT assay. Type of assay: functional, cell-based. In short, it runs like this:
as §1
On the technique in general: Tetrazolium dyes change colour on reduction, which living cells bring about.

For orientation: pIC50 means −log10 of the IC50, conventionally taken in molar units.

pIC50: −log10 of the molar value. Active and inactive are the calls of the source. The rule behind the calls is not given here.

For the molecule `CCCCCCCCCCCCCCCCCC1=C(C(=O)OC)C(c2cccc(O)c2)NC(=S)N1` (stereo not drawn), the Activity in assay [1] came out at 50%. Further, in assay [2], the Activity result was “Dose-dependent effect” and the negative-log IC50 (pIC50) was 5.16. In addition, the outcome in assay [3] was Active. Besides, in assay [4], the “Ratio IC50” value was 2.5.

`CCCCCCCC/C=C\CCCCCCCC1=C(C(=O)OC)C(c2cccc(O)c2)NC(=O)N1` (stereo not drawn): the pIC50 in assay [2] is 3.78. In addition, the outcome in assay [3] and in assay [5] was Active.

Turning to `CCCCCCCC/C=C\CCCCCCCC1=C(C(=O)OC)C(c2cccc(O)c2)NC(=S)N1` (stereo not drawn), in assay [2], the negative-log IC50 (pIC50) is 4.42. Further, the result in assay [3] was Active.

Consider `CCOC(=O)C1=C(C)NC(=S)NC1c1cccc(O)c1` (stereo not drawn) [MONASTROL], for which, in assay [2], the negative logarithm of the IC50 (pIC50) was 4.06. For the same molecule, the result in assay [3] was Active.

In the case of `CCCCCCCCCCCCCCCC1=C(C(=O)OC)C(c2cccc(O)c2)NC(=O)N1` (stereo not drawn), the outcome in assay [1] and in assay [3] was Active. In assay [2], the pIC50 was 4.10.

With `CCCCCCCCCCCCCCCCCC1=C(C(=O)OC)C(c2cccc(O)c2)NC(=O)N1` (stereo not drawn), the result in assay [1] and in assay [3] was Active. Moreover, in assay [2], the pIC50 is 4.66.

Turning to `CCCCCCCCCCCCCCCC1=C(C(=O)OC)C(c2cccc(O)c2)NC(=S)N1` (stereo not drawn), in assay [1], the Activity is 50%. In assay [2], the Activity result was “Dose-dependent effect” and the negative logarithm of the IC50 (pIC50) is 5.29. In addition, the outcome in assay [3] was Active. The “Ratio IC50” value in assay [4] is on record as 2.5.
